Test results: ChEMBL document CHEMBL1140291, “Quinic acid derivatives as sialyl Lewis(x)-mimicking selectin inhibitors: design, synthesis, and crystal structure in complex with E-selectin” (J Med Chem, 2005)

Columns and labels:
P-selectin = target: T1, P-selectin (Homo sapiens, UniProt P16109); test: Inhibitory concentration against selectin P in Biacore assay
T1 sequence (P16109 whole entry): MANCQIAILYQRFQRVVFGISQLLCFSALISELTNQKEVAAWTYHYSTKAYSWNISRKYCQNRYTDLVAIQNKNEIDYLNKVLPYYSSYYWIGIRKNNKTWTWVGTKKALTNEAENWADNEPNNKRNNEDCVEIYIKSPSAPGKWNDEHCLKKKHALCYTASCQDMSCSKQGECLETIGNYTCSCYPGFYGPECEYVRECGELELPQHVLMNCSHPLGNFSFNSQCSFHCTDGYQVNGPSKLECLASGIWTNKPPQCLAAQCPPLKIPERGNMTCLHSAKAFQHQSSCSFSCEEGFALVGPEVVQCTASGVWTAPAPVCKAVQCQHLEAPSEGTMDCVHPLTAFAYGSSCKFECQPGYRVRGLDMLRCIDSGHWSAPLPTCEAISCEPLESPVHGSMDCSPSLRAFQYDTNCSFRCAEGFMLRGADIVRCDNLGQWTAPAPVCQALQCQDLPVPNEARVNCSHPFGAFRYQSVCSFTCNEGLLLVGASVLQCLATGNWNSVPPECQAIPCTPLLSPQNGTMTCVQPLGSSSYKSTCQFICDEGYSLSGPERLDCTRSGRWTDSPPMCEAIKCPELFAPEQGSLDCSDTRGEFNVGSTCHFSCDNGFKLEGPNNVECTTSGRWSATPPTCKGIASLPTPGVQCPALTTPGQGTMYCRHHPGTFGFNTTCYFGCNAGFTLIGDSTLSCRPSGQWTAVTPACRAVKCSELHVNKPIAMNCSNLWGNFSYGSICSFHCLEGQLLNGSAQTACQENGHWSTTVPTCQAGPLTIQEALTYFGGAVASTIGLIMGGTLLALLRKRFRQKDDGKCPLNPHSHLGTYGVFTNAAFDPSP
Procedure, shortened: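 SPR at 25 °C. Biotinylated monomeric truncated human PSGL-1 (19ek) was immobilised on a streptavidin chip. Compounds were preincubated 1 h with 500 nM monomeric P-selectin (P-LE) in HEPES/NaCl/1 mM CaCl2/MgCl2/0.05% P40/10% DMSO, then injected at 0–6 mM in duplicate, at least two runs. IC50 was extrapolated from the RU vs concentration plot after blank and reference subtraction.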

[1] = (§1) Anti-inflammatory activity as selectin-mediated rolling of human neutrophils on stimulated human umbilical vein endothelial cells; type: functional, cell-based; conditions: endothelial cell
Procedure, shortened: (§2)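 Parallel plate flow chamber; human neutrophils rolled over confluent HUVEC monolayers activated with […] just before the run to raise surface P-selectin. Rolling cells counted by digital imaging/videotape, averaged over 10 fields on each of three monolayers per test article. Active compounds titrated for IC50. Glycyrrhizin trisodium salt as positive control.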

[2] = Maximum concentration observed in rat ( 20 mg/kg iv ); type: ADME, organism-based; design: dose 20 mg/kg, route intravenous; conditions: in vivo
Procedure, shortened: (§3)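 Single 20 mg/kg iv bolus (10 mg/mL in 50% DMSO/50% PEG400). Blood drawn at 5 min and 0.5, 0.75, 1, 2, 4, 7, 24 h, with saline replacing lost volume. Plasma precipitated with CH3CN and analysed by LC/MS. Linear trapezoid noncompartmental analysis.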

[3] = Area under curve in rat ( 20 mg/kg iv ); type: ADME, organism-based; design: dose 20 mg/kg, route intravenous; conditions: in vivo; procedure, shortened: as §3
[4] = Clearance observed in rat ( 20 mg/kg iv ); type: ADME, organism-based; design: dose 20 mg/kg, route intravenous; conditions: in vivo; procedure, shortened: as §3
[5] = as §1; type: functional, cell-based; conditions: endothelial cell; remark: listed apart in the source
Procedure, shortened: as §2, with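 “article.” for “article. Active compounds titrated for IC50.”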

SMILES	IC50 (P-selectin) [mM]	IC50 [1] [mM]	Cmax [2] [µM]	AUC [3] [µM·h]	clearance [4] [mL/min/kg]	IC50 [5] [mM]
O=C(O)[C@]1(OCc2ccc(-c3ccccc3C(F)(F)F)cc2)C[C@@H](O)[C@@H](O)[C@H](O)C1	10	0.625	212	219	4	
O=C(O)[C@]1(OCc2ccccc2-c2cccc3c2Sc2ccccc2S3)C[C@@H](O)[C@@H](O)[C@H](O)C1	≤ 0.002					1
